Results as given in PMC4096040 (The Journal of endocrinology, 2012).

What was measured:
INS-1 cells [1] = assay: JC-1 Mitochondrial Membrane Potential Assay; assay type: cell-based; conditions: 18.25 μM t-BHP alone, 48 h, Fig. 2C
INS-1 cells [2] = assay: Pan caspase activity; assay type: cell-based; conditions: 18.25 μM t-BHP alone, compared with the control group, Fig. 4C
INS-1 cells [3] = assay: Mitochondrial cytochrome c release; assay type: cell-based; conditions: 18.25 μM t-BHP alone, 72 h, Fig. 4A
In short: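 INS-1 cells (100 000/well) were left untreated, given 18.25 μM t-BHP alone, or given t-BHP with 10 μM test compound for 72 h. They were processed according to the kit protocol, with cytochrome c labelled by FITC and nuclei by DAPI. Fluorescence microscopy followed, scoring loss of green signal as cytochrome c release.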

[4] = test system: diaminopeptidyl peptidase-4 (DPP4); conditions: removal of the N-terminal two amino acids; ref Lovshin & Drucker 2009; cited from earlier work
[5] = test system: NEP 24.11, known as neprilysin; conditions: products include GLP1(28–36)amide; ref Hupe-Sodmann et al. 1995; cited from earlier work

CC(C)(C)OO [t-BHP, tert-butyl hydro-peroxide]
mitochondrial potential, stressor alone (INS-1 cells [1]): loss of mitochondrial potential | caspase activity, stressor alone (INS-1 cells [2]): significant increase in caspase-3 activity | cytochrome c release, stressor alone (INS-1 cells [3]): stimulated cytochrome c release

GLP1(7–36)amide: 30 amino acid insulinotropic form of GLP1, known GLP1 receptor agonist
T1/2 of modification to GLP1(9–36)amide by DPP4 [4]: 1 to 2 min | cleavage by NEP 24.11 [5]: cleaves GLP1(7–36)amide into several smaller peptides
